Data as given in paper PMC4818746 (Annals of Clinical and Translational Neurology, 2016).
Blank lines part the entries; values can stand above or below the compound they belong to.

Assays:
LRRK2-G2019S [1] = target: T1, LRRK2-G2019S (Homo sapiens, UniProt Q5S007, G2019S); test: Radiometric kinase assay, LRRK2-G2019S activity on MBP; assay type: biochemical; conditions: for reduction of p-MBP: G2019S on MBP, 2 μmol/L antioxidant, relative to vehicle control; for inhibition of p-MBP (in words): screen of 84 antioxidants, 2 μmol/L
T1 sequence (Q5S007 whole entry G2019S): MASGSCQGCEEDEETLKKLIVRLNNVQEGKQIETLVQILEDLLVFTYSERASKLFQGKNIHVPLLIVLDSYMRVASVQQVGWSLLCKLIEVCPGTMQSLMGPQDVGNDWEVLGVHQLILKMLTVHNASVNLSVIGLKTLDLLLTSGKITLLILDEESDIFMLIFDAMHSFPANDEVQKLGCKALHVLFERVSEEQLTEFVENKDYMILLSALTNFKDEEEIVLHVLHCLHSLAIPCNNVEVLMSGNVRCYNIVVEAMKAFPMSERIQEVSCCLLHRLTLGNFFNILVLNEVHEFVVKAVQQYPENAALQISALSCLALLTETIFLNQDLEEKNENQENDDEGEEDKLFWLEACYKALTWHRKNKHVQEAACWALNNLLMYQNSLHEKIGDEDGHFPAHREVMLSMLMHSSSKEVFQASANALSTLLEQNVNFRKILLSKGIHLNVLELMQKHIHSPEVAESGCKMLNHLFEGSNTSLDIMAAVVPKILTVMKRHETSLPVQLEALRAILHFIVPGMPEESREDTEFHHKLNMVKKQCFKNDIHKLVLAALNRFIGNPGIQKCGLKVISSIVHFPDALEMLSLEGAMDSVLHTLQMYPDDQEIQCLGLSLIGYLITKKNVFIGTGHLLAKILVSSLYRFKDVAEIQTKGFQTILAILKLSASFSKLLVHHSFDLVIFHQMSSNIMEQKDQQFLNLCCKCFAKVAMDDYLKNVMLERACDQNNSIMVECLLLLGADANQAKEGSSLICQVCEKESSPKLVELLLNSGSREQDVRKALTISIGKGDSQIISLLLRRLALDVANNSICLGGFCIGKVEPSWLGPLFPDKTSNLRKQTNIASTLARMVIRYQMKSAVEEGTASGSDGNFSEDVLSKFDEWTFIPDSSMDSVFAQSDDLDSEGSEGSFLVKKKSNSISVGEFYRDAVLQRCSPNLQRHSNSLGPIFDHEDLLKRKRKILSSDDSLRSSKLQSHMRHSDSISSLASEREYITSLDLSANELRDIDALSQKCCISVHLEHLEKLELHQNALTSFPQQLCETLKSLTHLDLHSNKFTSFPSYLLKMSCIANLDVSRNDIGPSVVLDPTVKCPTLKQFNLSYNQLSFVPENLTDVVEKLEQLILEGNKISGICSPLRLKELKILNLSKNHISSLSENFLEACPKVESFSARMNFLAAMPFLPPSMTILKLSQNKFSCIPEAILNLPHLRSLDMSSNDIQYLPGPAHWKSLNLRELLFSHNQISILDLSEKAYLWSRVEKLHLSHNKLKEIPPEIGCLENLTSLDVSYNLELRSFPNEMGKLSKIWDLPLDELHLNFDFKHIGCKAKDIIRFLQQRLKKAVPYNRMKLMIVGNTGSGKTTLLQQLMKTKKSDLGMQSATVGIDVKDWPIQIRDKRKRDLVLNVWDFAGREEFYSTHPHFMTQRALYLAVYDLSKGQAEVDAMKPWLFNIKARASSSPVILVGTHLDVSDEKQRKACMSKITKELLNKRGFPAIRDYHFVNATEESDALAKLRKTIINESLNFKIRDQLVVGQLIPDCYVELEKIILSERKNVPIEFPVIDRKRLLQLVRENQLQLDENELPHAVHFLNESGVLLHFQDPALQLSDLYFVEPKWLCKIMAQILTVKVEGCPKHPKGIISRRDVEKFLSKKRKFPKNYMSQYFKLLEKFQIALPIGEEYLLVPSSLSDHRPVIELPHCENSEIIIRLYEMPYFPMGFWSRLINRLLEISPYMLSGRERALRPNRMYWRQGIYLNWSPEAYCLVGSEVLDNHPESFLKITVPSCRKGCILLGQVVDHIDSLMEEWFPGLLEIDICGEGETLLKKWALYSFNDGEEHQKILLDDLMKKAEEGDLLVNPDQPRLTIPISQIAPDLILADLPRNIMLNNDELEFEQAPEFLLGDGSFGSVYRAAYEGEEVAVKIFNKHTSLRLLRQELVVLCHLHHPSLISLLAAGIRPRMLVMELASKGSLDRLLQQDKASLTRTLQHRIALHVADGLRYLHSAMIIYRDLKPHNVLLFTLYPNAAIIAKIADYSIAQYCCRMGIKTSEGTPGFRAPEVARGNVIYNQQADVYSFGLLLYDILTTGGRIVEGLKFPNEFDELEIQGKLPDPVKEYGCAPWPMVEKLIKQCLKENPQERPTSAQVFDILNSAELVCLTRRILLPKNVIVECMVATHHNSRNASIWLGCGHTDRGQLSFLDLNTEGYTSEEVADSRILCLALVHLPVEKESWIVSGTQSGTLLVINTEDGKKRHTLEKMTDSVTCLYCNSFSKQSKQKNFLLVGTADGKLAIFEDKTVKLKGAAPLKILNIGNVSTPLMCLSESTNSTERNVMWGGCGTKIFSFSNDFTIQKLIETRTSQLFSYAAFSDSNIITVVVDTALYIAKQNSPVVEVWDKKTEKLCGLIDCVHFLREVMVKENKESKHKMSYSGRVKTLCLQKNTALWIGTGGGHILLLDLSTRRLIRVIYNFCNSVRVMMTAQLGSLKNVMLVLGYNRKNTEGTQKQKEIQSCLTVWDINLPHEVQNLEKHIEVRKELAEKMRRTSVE

LRRK2-G2019S [2] = target: T1, LRRK2-G2019S; test: Filter-binding kinase assay, G2019S activity on LRRKtide; assay type: biochemical
Procedure, shortened: (§1)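 Recombinant LRRK2 G2019S (0.8 μg) with 5 μg synthetic peptide substrate, 10 μCi [γ32P]ATP and 1X kinase buffer in 40 μL, incubated at 30°C for 20 min. 10 μL of reaction spotted onto P81 phosphocellulose disks, washed twice in 75 mmol/L phosphoric acid, then counted by liquid scintillation. Reported as mean CPM ± SEM (n = 4) of phosphorylated peptide.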

LRRK2-G2019S [3] = target: T1, LRRK2-G2019S; test: Filter-binding kinase assay, G2019S activity on PEPrx3; assay type: biochemical
Procedure, shortened: as §1

[4] = system: LRRK2 G2019S‐expressing transgenic flies; test: Climbing assay; assay type: in vivo, Drosophila; conditions: 10 μmol/L in diet
LRRK2-WT = LRRK2-WT (Homo sapiens, UniProt Q5S007); test: Radiometric kinase assay, LRRK2-WT activity on MBP; assay type: biochemical; conditions: IC50 against LRRK2-WT, MBP substrate
Sequence of LRRK2-WT (Q5S007 whole entry): as the sequence (Q5S007 whole entry G2019S) above, with S2019G counted along it

dopaminergic neurons = conditions: mouse; cited from earlier work
[5] = system: ddc‐GAL4‐hLRRK2 G2019S flies; test: Oxidative state assays; assay type: in vivo, Drosophila; conditions: 10 μmol/L in food, relative fluorescence, control 31,756 ± 4142
[6] = system: LRRK2 G2019S‐expressing transgenic flies; test: Number of TH+ DA neurons in G2019S fly brains; assay type: in vivo, Drosophila; conditions: 10 μmol/L in diet; for increase in number of neurons in PPM3: 60 days posteclosion
Procedure, shortened: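 G2019S transgenic flies (ddc-GAL4 driver) fed cornmeal food containing test compound at 10 μmol/L (DMSO) or plain food, at 25°C. Whole-mount adult brains dissected 60 days after eclosion and immunostained with rabbit anti-TH (1:200). DA neurons scored per cluster, including PPM3, by confocal microscopy. Given as mean count per cluster (n = 4; cohort of 20).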

[7] = cited from earlier work
[8] = system: LRRK2 G2019S‐expressing transgenic flies; test: Lifespan / survival of G2019S flies; assay type: in vivo, Drosophila; conditions: nonsignificant
Procedure, shortened: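 ddc-GAL4-hLRRK2 G2019S flies raised at 25°C on cornmeal food, replaced every 2 days, either plain or with test compound in DMSO added at 10 μmol/L. Read-out is the percentage of surviving flies; n = 4 cohorts of 60.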

reduction of p-MBP (LRRK2-G2019S [1]): ~ 90%
SMILES: COc1cc(/C=C/C(=O)CC(=O)/C=C/c2ccc(O)c(OC)c2)ccc1O [Curcumin]

reduction of p-MBP (LRRK2-G2019S [1]): ~ 90%
SMILES: Cc1c(O)cc2c(c1C)O[C@](C)(CCC[C@H](C)CCC[C@H](C)CCCC(C)C)CC2 [γ‐Tocopherol]

reduction of p-MBP (LRRK2-G2019S [1]): ~ 90%
SMILES: CCCCCCCCOC(=O)/C=C/c1ccc(O)c(O)c1 [n-Octyl caffeate]

kinase activity toward LRRKtide (in words) (LRRK2-G2019S [2]): most significantly reduced
kinase activity toward PEPrx3 (in words) (LRRK2-G2019S [3]): most significantly reduced
SMILES: O=C(/C=C/c1ccc(O)c(O)c1)O[C@H](Cc1ccc(O)c(O)c1)C(=O)O [Rosmarinic acid]

inhibition of p-MBP (in words) (LRRK2-G2019S [1]): Weak or noninhibitory
SMILES: CC1=C(/C=C/C(C)=C/C=C/C(C)=C/C=C/C=C(C)/C=C/C=C(C)/C=C/C2=C(C)CCCC2(C)C)C(C)(C)CCC1 [β-carotene]

SMILES: CN[C@@H]1C[C@H]2O[C@@](C)([C@@H]1OC)n1c3ccccc3c3c4c(c5c6ccccc6n2c5c31)C(=O)NC4 [Staurosporine]
LRRK2 kinase activity (in words) (LRRK2-G2019S [1]; 10^−3 and 10^−1 μmol/L staurosporine, Fig. 1C): reduced kinase activity

kinase activity toward LRRKtide (in words) (LRRK2-G2019S [2]): most significantly reduced
kinase activity toward PEPrx3 (in words) (LRRK2-G2019S [3]): most significantly reduced
SMILES: O=c1cc(-c2ccccc2)oc2cc(O)c(O)c(O)c12 [Baicalein]

inhibition of p-MBP (in words) (LRRK2-G2019S [1]): Weak or noninhibitory
SMILES: N[C@@H](CCC(=O)N[C@@H](CS)C(=O)NCC(=O)O)C(=O)O [Glutathione]

kinase activity toward LRRKtide (in words) (LRRK2-G2019S [2]): most significantly reduced
kinase activity toward PEPrx3 (in words) (LRRK2-G2019S [3]): most significantly reduced
SMILES: Cc1cc2c(C(C)C)c(O)c(O)c(C=O)c2c(O)c1-c1c(C)cc2c(C(C)C)c(O)c(O)c(C=O)c2c1O [Gossypol]

kinase activity toward LRRKtide (in words) (LRRK2-G2019S [2]): most significantly reduced
IC50 (LRRK2-WT): 673 nM
IC50 (LRRK2-G2019S [1]; IC50 against LRRK2-G2019S, MBP substrate): 125 nM
kinase activity toward PEPrx3 (in words) (LRRK2-G2019S [3]): most significantly reduced
SMILES: CC1=CC(=O)C(C(C)C)=CC1=O [Thymoquinone]
increase in climbing scores [4]: ≤ 17%
protection of dopaminergic neurons against MPP+ (dopaminergic neurons): protect dopaminergic neurons against MPP+
level of H2O2 in brain lysates [5]: 18,445 ± 1229
increase in number of neurons in PPM3 [6]: up to 55%
crossing of the blood–brain barrier [7]: readily cross the blood–brain barrier

kinase activity toward LRRKtide (in words) (LRRK2-G2019S [2]): most significantly reduced
kinase activity toward PEPrx3 (in words) (LRRK2-G2019S [3]): most significantly reduced
SMILES: Oc1cc(O)cc(/C=C/c2ccc(O)c(O)c2)c1 [Piceatannol]
increase in climbing scores [4]: up to 22%
level of H2O2 in brain lysates [5]: 20,061 ± 2910
increase in number of neurons in PPM3 [6]: up to 55%

inhibition of p-MBP (in words) (LRRK2-G2019S [1]): Weak or noninhibitory
SMILES: CC(C)(Sc1cc(C(C)(C)C)c(O)c(C(C)(C)C)c1)Sc1cc(C(C)(C)C)c(O)c(C(C)(C)C)c1 [Probucol]
viability of TH+ neurons (in words) [6]: did not improve
decrease in lifespan [8]: 11%

kinase activity toward LRRKtide (in words) (LRRK2-G2019S [2]): most significantly reduced
kinase activity toward PEPrx3 (in words) (LRRK2-G2019S [3]): most significantly reduced
SMILES: O=c1ccc2cc(O)c(O)cc2o1 [Esculetin]
protection of dopaminergic neurons against MPP+ (dopaminergic neurons): protect dopaminergic neurons against MPP+
level of H2O2 in brain lysates [5]: 20,220 ± 1909
increase in number of neurons in PPM3 [6]: up to 55%
crossing of the blood–brain barrier [7]: readily cross the blood–brain barrier
